High-throughput results: PubChem, Johns Hopkins Ion Channel Center
KCNQ1 block: inhibitors of human KCNQ1 channel, primary screen, cell-based, thallium flux, high-throughput. 310,000 tested, 1.3% active. Potassium voltage-gated channel subfamily KQT member 1 (Homo sapiens), P51787. B-score at 10 µM. CHO-K1 KCNQ1, FluxOR thallium flux fluorescence; stronger effect = higher value;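 active = compounds whose thallium flux B-score, printed positive for inhibition, exceeds three library SD while starting fluorescence stays within three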;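 also: channel opened by potassium depolarization with thallium stimulus after 20 min compound exposure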
KCNQ1 pot: potentiators or activators of KCNQ1 channel, primary screen, cell-based, thallium flux, high-throughput | CHO-K1 KCNQ1, thallium flux FluxOR fluorescence; stronger effect = higher value | B-score at 10 µM | 310,000 tested, 0.35% active;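 active = fluorescence ratio B-score, a plate-corrected score, at least three library SD, with initial intensity B-score within 5 SD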
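Assay system: stable KCNQ1 CHO-K1 line; medium: assay buffer, equal DMSO in all wells; timing: 90 min dye loading and 20 min compound exposure, both at room temperature; technique: kinetic FluxOR thallium fluorescence, 10-s 1-Hz baseline, 110-s post-stimulus read; read-out basis: B score of baseline-normalized fluorescence ratio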
KCNK9 block: KCNK9 potassium channel inhibitors, primary screen, HEK293 cells, thallium flux. Potassium channel subfamily K member 9 (Homo sapiens), Q9NPC2. FluxOR thallium flux fluorescence; stronger effect = lower value. B-score at 10 µM. 310,000 tested, 1.2% active. AID 488922, 2010;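 active = ratio B-score over 3 SD below the library mean, with starting fluorescence within 5 SD of its mean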;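 also: negative B-score means less thallium flux so channel inhibition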
Kir21 block: inhibitors of mouse Kir2.1 inward-rectifier potassium channel; Inward rectifier potassium channel 2 (Mus musculus), P35561; HEK293-Kir2.1, FluxOR thallium flux fluorescence; stronger effect = lower value; B-score at 10 µM; 310,000 tested, 0.85% active;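 active = fluorescence ratio B-score at or below minus 3 SD of library scores, with starting-brightness B-score within 2 SD, cut at about -4.2 in these data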;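 also: channel flux triggered by added potassium and thallium sulfate stimulus; B-score of peak minus minimum fluorescence over baseline after thallium stimulus; more negative B-score means stronger Kir2.1 block with less thallium influx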
hERG rescue: hERG rescue from dofetilide block, primary screen, cell-based, CHO-hERG, FluxOR thallium flux, dofetilide IC70. Voltage-gated inwardly rectifying potassium channel KCNH2 (Homo sapiens), Q12809. 310,000 tested, 0.51% active. dofetilide IC70 present. activation (rescue from dofetilide block), less the hit threshold, % at 10 µM;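 active = activation above the mean of controls blocked by dofetilide plus 5 SD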;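 also: thallium influx through hERG after potassium depolarization seen as dye fluorescence rise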
Target sequence (Q12809 whole entry, looked up): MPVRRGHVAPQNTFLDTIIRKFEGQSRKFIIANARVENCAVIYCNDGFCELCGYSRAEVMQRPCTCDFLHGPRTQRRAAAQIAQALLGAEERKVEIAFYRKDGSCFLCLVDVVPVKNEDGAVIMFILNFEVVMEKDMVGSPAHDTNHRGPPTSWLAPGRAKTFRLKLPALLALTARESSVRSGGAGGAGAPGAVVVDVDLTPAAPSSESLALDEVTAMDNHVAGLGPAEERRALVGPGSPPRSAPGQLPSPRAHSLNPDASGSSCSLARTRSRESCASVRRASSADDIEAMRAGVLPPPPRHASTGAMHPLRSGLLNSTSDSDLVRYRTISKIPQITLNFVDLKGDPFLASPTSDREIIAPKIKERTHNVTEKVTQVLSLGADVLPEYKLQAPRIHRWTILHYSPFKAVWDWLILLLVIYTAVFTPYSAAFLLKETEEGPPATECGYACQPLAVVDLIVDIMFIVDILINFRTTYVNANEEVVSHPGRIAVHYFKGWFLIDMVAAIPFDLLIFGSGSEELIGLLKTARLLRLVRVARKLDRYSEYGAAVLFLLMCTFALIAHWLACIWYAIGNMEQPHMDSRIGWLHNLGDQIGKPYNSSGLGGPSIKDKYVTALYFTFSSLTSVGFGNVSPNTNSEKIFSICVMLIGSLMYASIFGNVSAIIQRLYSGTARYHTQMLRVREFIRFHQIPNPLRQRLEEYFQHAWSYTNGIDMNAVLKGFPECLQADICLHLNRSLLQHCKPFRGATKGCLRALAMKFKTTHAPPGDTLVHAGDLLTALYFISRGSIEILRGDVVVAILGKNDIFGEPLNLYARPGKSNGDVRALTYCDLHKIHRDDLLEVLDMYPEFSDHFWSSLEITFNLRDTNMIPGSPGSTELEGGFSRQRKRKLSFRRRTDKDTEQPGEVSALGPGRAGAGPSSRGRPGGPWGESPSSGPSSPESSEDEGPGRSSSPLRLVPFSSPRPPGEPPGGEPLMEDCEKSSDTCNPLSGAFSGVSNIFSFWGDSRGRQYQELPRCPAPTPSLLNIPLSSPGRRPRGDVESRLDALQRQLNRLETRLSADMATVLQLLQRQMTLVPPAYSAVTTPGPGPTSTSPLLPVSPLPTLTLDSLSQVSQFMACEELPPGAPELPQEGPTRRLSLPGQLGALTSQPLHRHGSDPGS
KCNK3 inh: human KCNK3 channel inhibitors, primary screen, CHO cells, FluxOR thallium flux, B-score; Potassium channel subfamily K member 3 (Homo sapiens), O14649; FluxOR fluorescence; stronger effect = lower value; B-score at 10 µM; 340,000 tested, 0.84% active; AID 602410, 2012;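 active = B-score under library mean minus 4 SD, starting fluorescence ratio at most library mean plus 5 SD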;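 also: more negative B-score means stronger inhibition of thallium flux through KCNK3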
KCNK3 inh conf: retest of human KCNK3 channel inhibitors, confirmation, CHO cells, FluxOR thallium flux, triplicate | shares compounds with KCNK3 inh | FluxOR fluorescence; 0% buffer, 100% carvedilol maximal block | ratio percent of control, % at 10 µM | 2,400 tested, 99% active | AID 651638, 2012;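 active = ratio percent of control, averaged over triplicates, above buffer control mean plus 5 SD, cut at about 64% in these data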;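 also: ratio is the fluorescence rise from min to max over baseline after thallium stimulus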
KCNK3 noninduced: thallium flux inhibition in non-induced cells, primary screen, counter-screen for KCNK3 inhibitor project, cell-based, non-induced KCNK3 line, FluxOR thallium, triplicate. AID 651747, 2012. shares compounds with KCNK3 inh. non-induced KCNK3 parental cells; stronger effect = lower value. 2,400 tested, 40% active. thallium flux ratio (lower = more inhibition) at 10 µM;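 active = thallium flux ratio, averaged over three wells, more than 5 SD below the buffer control mean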;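 also: host cells are CHO cells without KCNK3 induction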
Of the large screens only hits and unclear results are named; the others gave an inactive call (follow-up assays come after a bar, where shown). In the library only some 3.7% were active in any assay of this set; here they are far more common.

CC(C)c1ccc(S(=O)(=O)Nc2ccc3c(c2)OCO3)cc1	KCNK3 inh -11 (no result: KCNQ1 block, KCNQ1 pot, KCNK9 block, Kir21 block, hERG rescue) | KCNK3 inh conf 122 | KCNK3 noninduced inactive
O=C1/C(=C/c2cccnc2)Sc2ccccc21	KCNK3 inh -9.6 | KCNK3 inh conf 102 | KCNK3 noninduced inactive
Cc1cc(O)c(C(C)C)cc1NC(=O)c1cccc(Cl)c1	KCNK3 inh -9.04 | KCNK3 inh conf 109.3 | KCNK3 noninduced inactive
CCOC(=O)c1c(CSc2ccc(CC)cc2)oc2ccc(O)c(CN(C)C)c12	KCNQ1 block 8, KCNK9 block -7.4, Kir21 block -15.7, KCNK3 inh -9.13 | KCNK3 inh conf 120.0 | KCNK3 noninduced 0.155
Cc1cn(CC(=O)NCc2ccc(N(C)C)cc2)c(=O)[nH]c1=O	none (no result: KCNQ1 block, KCNQ1 pot, KCNK9 block, Kir21 block, hERG rescue)
NC(=O)c1ccccc1NC(=O)c1ccoc1	none
Cc1ccc(N(CC(=O)NC2CCCC2)C(=O)CNC(=O)c2cccs2)c(C)c1	none
CN(C(=O)CSc1ncnc2scc(-c3ccccc3)c12)C1CCS(=O)(=O)C1 (centres undefined)	none
CCOc1ccc(C(=O)C(C)OC(=O)C2CCN(c3ccc(C(F)(F)F)cn3)CC2)cc1 (centres undefined)	KCNQ1 block 8, KCNK3 inh -9.4 | KCNK3 inh conf 83 | KCNK3 noninduced 0.16
Cc1ccc2cc(CN(Cc3ccccc3)Cc3nnnn3C3CCCC3)c(=O)[nH]c2c1	KCNK3 inh -10 | KCNK3 inh conf 103 | KCNK3 noninduced 0.15
Nc1nc2ccccc2n1CCOc1ccc(F)cc1	none
O=C(COc1c(F)c(F)c(C(F)(F)F)c(F)c1F)Nc1ccc(N2CCOCC2)c(Cl)c1	none
O=S(=O)(c1cccc(COc2ccc(Cl)cc2Cl)c1)N1CCOCC1	KCNK3 inh -9.9 | KCNK3 inh conf 122 | KCNK3 noninduced 0.16
c1ccc(Cn2nnnc2C(c2cccs2)N2CCCCCC2)cc1 (centres undefined)	KCNK3 inh -10 | KCNK3 inh conf 116 | KCNK3 noninduced 0.13
O=C1NC(=Nc2ccccc2)S/C1=C/c1cccnc1	KCNK3 inh -11 | KCNK3 inh conf 90 | KCNK3 noninduced inactive
CCC(CO)Nc1nc2ccc(Cl)cc2c2ccccc12 (centres undefined)	KCNK3 inh -9.2 | KCNK3 inh conf 98 | KCNK3 noninduced inactive
CCOc1ccc(Oc2ccc(NC(=O)CSc3nncn3C)cc2)cc1	none (no result: KCNQ1 block, KCNQ1 pot, KCNK9 block, Kir21 block, hERG rescue)
COc1ccc(NC(=O)c2ccc(-n3c(C)ccc3C)cc2)c(OC)c1	KCNK3 inh -8.8 | KCNK3 inh conf 124 | KCNK3 noninduced inactive
O=C(N/N=C/c1cc(Cl)cc([N+](=O)[O-])c1O)c1cccc(S(=O)(=O)N2CCOCC2)c1	none (no result: KCNQ1 block, KCNQ1 pot, KCNK9 block, Kir21 block, hERG rescue)
C=CCn1c(=N)n(CC(=O)c2ccc(Br)cc2)c2ccccc21	none
CCOC(=O)C(CC(=O)O)=C(c1ccccc1)c1ccccc1	none
COc1ccc(-c2cc(OC)c3c(C)oc(C)c3c(=O)c2)cc1OC	KCNK3 inh -9 | KCNK3 inh conf 113 | KCNK3 noninduced 0.15
CSc1c(CC(=O)Nc2ccccc2)n(C)c2ccccc12	none
C[C@H]1CN([C@@H](C)CO)C(=O)c2cc(NS(=O)(=O)c3ccc(Cl)cc3)ccc2O[C@@H]1CN(C)CC1CCCCC1	KCNK3 inh -13 (no result: KCNQ1 block, KCNQ1 pot, KCNK9 block, Kir21 block, hERG rescue) | KCNK3 inh conf 93 | KCNK3 noninduced inactive
CSCCC(NC(=O)c1ccccc1Cl)C(=O)N(C)Cc1cccs1 (centres undefined)	none
COc1ccccc1C(=O)COC(=O)CN1C(=O)NC2(CCCC2)C1=O	none
Cc1ccc(C(CNC(=O)Nc2ccc(Cl)cc2)N2CCN(C)CC2)cc1 (centres undefined)	none
CCOC(=O)C1CCN(c2nc3c(C)cccn3c(=O)c2/C=C(\C#N)S(=O)(=O)c2ccccc2)CC1	KCNK3 inh -9.32 | KCNK3 inh conf 95.0 | KCNK3 noninduced inactive
CCN(CC)S(=O)(=O)c1cc(NC(=O)C(=O)c2c(-c3ccccc3)cc3ccccn23)ccc1C	KCNK3 inh -10 | KCNK3 inh conf 105 | KCNK3 noninduced inactive
CC1CCN(c2ccccc2NC(=O)c2ccc(Br)o2)CC1	KCNK9 block -8, KCNK3 inh -9 | KCNK3 inh conf 126 | KCNK3 noninduced 0.15
Oc1c(Br)cc(Cl)cc1C=Nc1ccc(N2CCOCC2)cc1	none
COc1ccc(/C=N/NC(=O)c2cc(-c3ccccc3OC)nc3ccccc23)cc1COC(C)=O	KCNK3 inh -11 | KCNK3 inh conf 97 | KCNK3 noninduced inactive
Cc1ccc(-c2ccc(C(=O)NCc3ccccc3)o2)c2ccccc12	none
COc1ccc(S(=O)(=O)N(C)c2ccc(C(=O)Nc3c(C)n(C)n(-c4ccccc4)c3=O)cc2)cc1	none
CC(C)c1nc(CNC(=O)C2CCC(=O)N(CCc3cccc(F)c3)C2)cs1 (centres undefined)	KCNK3 inh -11 | KCNK3 inh conf 77.3 | KCNK3 noninduced inactive
CC(=O)N(C1=C(Cl)C(=O)c2ccccc2C1=O)C1CCCCC1	KCNK9 block -6.9, KCNK3 inh -12 | KCNK3 inh conf 140 | KCNK3 noninduced 0.087
Cc1nc2ccccc2c2c1C(=O)N(C(C)C)C2=O	none
CCCc1cc(C(=O)Nc2cc(OC)ccc2OC)cs1	KCNK3 inh -10 | KCNK3 inh conf 130 | KCNK3 noninduced 0.15
COc1ccc(NC(=S)N(CCCN2CCOCC2)C(C)c2cc3cccc(OC)c3o2)cc1 (centres undefined)	none
O=c1ccn(Cc2ccccc2)cc1	none
Cc1ccccc1NC1=C(Cl)C(=O)OC1OC(=O)c1ccccc1C (centres undefined)	KCNK3 inh -11.7 | KCNK3 inh conf 127.7 | KCNK3 noninduced 0.11
O=C(CCS(=O)(=O)c1ccccc1)Nc1nncs1	none
